# From ChEMBL document CHEMBL3272255, “Substituted alpah-methylbenzyl and tricyclic arylalkyl lactamimides as inhibitors of blood platelet aggregation” (J Med Chem, 1976)
# Experiments:
# Cavia porcellus [1] = assay: Antiplatelet activity in guinea pig assessed as inhibition of 0.45 ug/ml ADP-induced platelet aggregation measured as change in light transmittance at 30 mg/kg, po for 4 days measured at 2 hrs post last dose by aggregometric analysis relative to control; type: functional
# Procedure, shortened: (§1)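 Dosing was oral by stomach tube for 4 days, alongside an untreated control group. Blood was drawn by heart puncture 2 h after the final dose, then citrated PRP was isolated and adjusted for aggregometry. ADP was added in vitro at the stated concentration. The read-out was the maximum increase in light transmittance (ΔT); group means were compared, treated vs control.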
# Cavia porcellus [2] = assay: Antiplatelet activity in guinea pig assessed as 0.45 ug/ml ADP-induced platelet aggregation measured as change in light transmittance at 100 mg/kg, po for 1 day by aggregometric analysis; conditions: 24 h
# Cavia porcellus [3] = assay: Antiplatelet activity in guinea pig assessed as inhibition of 0.45 ug/ml ADP-induced platelet aggregation measured as area between aggregation curve and baseline transmittance at 100 mg/kg, po for 1 day by aggregometric analysis relative to control; type: functional; conditions: 24 h
# Cavia porcellus [4] = assay: Antiplatelet activity in guinea pig assessed as inhibition of 0.8 ug/ml ADP-induced platelet aggregation measured as change in light transmittance at 30 mg/kg, po for 4 days measured at 2 hrs post last dose by aggregometric analysis relative to control; type: functional; procedure, shortened: as §1
# Cavia porcellus [5] = assay: Antiplatelet activity in guinea pig assessed as 0.45 ug/ml ADP-induced platelet aggregation measured as change in light transmittance at 100 mg/kg, po for 4 days measured at 2 hrs post last dose by aggregometric analysis
# Cavia porcellus [6] = assay: Antiplatelet activity in guinea pig assessed as inhibition of 0.25 ug/ml ADP-induced platelet aggregation measured as change in light transmittance at 30 mg/kg, po for 4 days measured at 2 hrs post last dose by aggregometric analysis relative to control; type: functional; procedure, shortened: as §1
# Cavia porcellus [7] = assay: Antiplatelet activity in guinea pig assessed as inhibition of 0.8 ug/ml ADP-induced platelet aggregation measured as change in light transmittance at 10 mg/kg, po for 4 days measured at 2 hrs post last dose by aggregometric analysis relative to control; type: functional; procedure, shortened: as §1
# Cavia porcellus [8] = assay: Antiplatelet activity in guinea pig assessed as inhibition of 0.4 ug/ml ADP-induced platelet aggregation measured as area between aggregation curve and baseline transmittance at 10 mg/kg, po for 4 days measured at 2 hrs post last dose by aggregometric analysis relative to control; type: functional
# Procedure, shortened: (§2)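 Guinea pigs were dosed by stomach tube at the stated dose daily for 4 days, with an untreated control group kept in parallel. Blood was taken by heart puncture 2 h after the last dose, and citrated PRP was isolated and adjusted. ADP was added in vitro. Total response was the area between the aggregation curve and baseline transmittance over 5 min, measured by planimeter. Percent inhibition came from group-average total response, treated vs control.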
# Cavia porcellus [9] = assay: Antiplatelet activity in guinea pig assessed as inhibition of 0.45 ug/ml ADP-induced platelet aggregation measured as area between aggregation curve and baseline transmittance at 100 mg/kg, po for 4 days measured at 2 hrs post last dose by aggregometric analysis relative to control; type: functional; procedure, shortened: as §2
# Cavia porcellus [10] = assay: Antiplatelet activity in guinea pig assessed as inhibition of 0.8 ug/ml ADP-induced platelet aggregation measured as area between aggregation curve and baseline transmittance at 30 mg/kg, po for 4 days measured at 2 hrs post last dose by aggregometric analysis relative to control; type: functional; procedure, shortened: as §2
# Cavia porcellus [11] = assay: Antiplatelet activity in guinea pig assessed as inhibition of 0.35 ug/ml ADP-induced platelet aggregation measured as area between aggregation curve and baseline transmittance at 30 mg/kg, po for 4 days measured at 2 hrs post last dose by aggregometric analysis relative to control; type: functional; procedure, shortened: as §2
# Cavia porcellus [12] = assay: Antiplatelet activity in guinea pig assessed as inhibition of 0.45 ug/ml ADP-induced platelet aggregation measured as area between aggregation curve and baseline transmittance at 30 mg/kg, po for 4 days measured at 2 hrs post last dose by aggregometric analysis relative to control; type: functional; procedure, shortened: as §2
# Cavia porcellus [13] = assay: Antiplatelet activity in guinea pig assessed as inhibition of 0.4 ug/ml ADP-induced platelet aggregation measured as change in light transmittance at 10 mg/kg, po for 4 days measured at 2 hrs post last dose by aggregometric analysis relative to control; type: functional; procedure, shortened: as §1
# Cavia porcellus [14] = assay: Toxicity in guinea pig assessed as mortality at 300 mg/kg, po measured after third dose; type: organism-based; parameters: dose 300 mg/kg, route oral; conditions: in vivo
# [15] = Antiplatelet activity in human platelet rich plasma assessed as inhibition of ADP-induced platelet aggregation at 30 ug/ml after 20 mins by aggregometric analysis relative to control; type: functional
# Procedure, shortened: (§3)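 Human blood came from fasting donors who had taken no drugs for 5 days. It was citrated 1:9 with 3.8% sodium citrate. PRP was prepared at 100g for 10 min and PPP at 1500g for 15 min, and PRP was diluted with autologous PPP to 400000 platelets/mm³. Compound or saline control was incubated 20 min at 37°, then ADP was added at 2 μg/ml final. Percent inhibition was calculated from maximal ΔT, test vs control.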
# Cavia porcellus [16] = assay: Antiplatelet activity in guinea pig assessed as inhibition of 0.25 ug/ml ADP-induced platelet aggregation measured as area between aggregation curve and baseline transmittance at 30 mg/kg, po for 4 days measured at 2 hrs post last dose by aggregometric analysis relative to control; type: functional; procedure, shortened: as §2
# Cavia porcellus [17] = assay: Antiplatelet activity in guinea pig assessed as inhibition of 0.35 ug/ml ADP-induced platelet aggregation measured as change in light transmittance at 30 mg/kg, po for 4 days measured at 2 hrs post last dose by aggregometric analysis relative to control; type: functional; procedure, shortened: as §1
# [18] = Antiplatelet activity in human platelet rich plasma assessed as inhibition of ADP-induced platelet aggregation at 10 ug/ml after 20 mins by aggregometric analysis relative to control; type: functional; procedure, shortened: as §3
# [19] = Antiplatelet activity in human platelet rich plasma assessed as inhibition of ADP-induced platelet aggregation at 100 ug/ml after 20 mins by aggregometric analysis relative to control; type: functional; procedure, shortened: as §3
# Cavia porcellus [20] = assay: Antiplatelet activity in guinea pig assessed as inhibition of 0.8 ug/ml ADP-induced platelet aggregation measured as area between aggregation curve and baseline transmittance at 10 mg/kg, po for 4 days measured at 2 hrs post last dose by aggregometric analysis relative to control; type: functional; procedure, shortened: as §2
# [21] = Antiplatelet activity in human platelet rich plasma assessed as platelet factor-3 release at 300 ug/ml after 20 mins relative to control
# Cavia porcellus [22] = assay: Antiplatelet activity in guinea pig assessed as inhibition of 0.8 ug/ml ADP-induced platelet aggregation measured as area between aggregation curve and baseline transmittance at 100 mg/kg, po for 4 days measured at 2 hrs post last dose by aggregometric analysis relative to control; type: functional; procedure, shortened: as §2
# Cavia porcellus [23] = assay: Antiplatelet activity in guinea pig assessed as inhibition of 0.8 ug/ml ADP-induced platelet aggregation measured as area between aggregation curve and baseline transmittance at 100 mg/kg, po for 1 day by aggregometric analysis relative to control; type: functional; conditions: 24 h
# Cavia porcellus [24] = assay: Antiplatelet activity in guinea pig assessed as inhibition of 0.8 ug/ml ADP-induced platelet aggregation measured as change in light transmittance at 100 mg/kg, po for 1 day by aggregometric analysis relative to control; type: functional; conditions: 24 h
# Cavia porcellus [25] = assay: Antiplatelet activity in guinea pig assessed as inhibition of 0.8 ug/ml ADP-induced platelet aggregation measured as change in light transmittance at 100 mg/kg, po for 4 days measured at 2 hrs post last dose by aggregometric analysis relative to control; type: functional; procedure, shortened: as §1
structure (smiles),measurement,setting,value
CCCC(C/N=C1/CCCCCN1)(c1ccccc1)c1ccccc1.Cl,ΔT % at 30 mg/kg,Cavia porcellus [1],19.7%
same,ΔT % at 100 mg/kg,Cavia porcellus [2],21.4%
same,inhibition in vivo at 100 mg/kg,Cavia porcellus [3],13%
same,ΔT % at 30 mg/kg,Cavia porcellus [4],35.3%
same,ΔT % at 100 mg/kg,Cavia porcellus [5],34.3%
same,ΔT % at 30 mg/kg,Cavia porcellus [6],21.2%
same,ΔT % at 10 mg/kg,Cavia porcellus [7],35.2%
same,inhibition in vivo at 10 mg/kg,Cavia porcellus [8],21%
same,inhibition in vivo at 100 mg/kg,Cavia porcellus [9],70%
same,inhibition in vivo at 30 mg/kg,Cavia porcellus [10],14%
same,inhibition in vivo at 30 mg/kg,Cavia porcellus [11],55%
same,inhibition in vivo at 30 mg/kg,Cavia porcellus [12],18%
same,ΔT % at 10 mg/kg,Cavia porcellus [13],14.6%
same,Activity,Cavia porcellus [14],Toxic
same,inhibition at 30 µg/mL,[15],57%
same,inhibition in vivo at 30 mg/kg,Cavia porcellus [16],63%
same,ΔT % at 30 mg/kg,Cavia porcellus [17],24.8%
same,inhibition at 10 µg/mL,[18],1%
same,inhibition at 100 µg/mL,[19],100%
same,inhibition in vivo at 10 mg/kg,Cavia porcellus [20],26%
same,%max,[21],0.13%
same,inhibition in vivo at 100 mg/kg,Cavia porcellus [22],20%
same,inhibition in vivo at 100 mg/kg,Cavia porcellus [23],12%
same,ΔT % at 100 mg/kg,Cavia porcellus [24],36%
same,ΔT % at 100 mg/kg,Cavia porcellus [25],62.7%
